Source: ChEMBL document CHEMBL4184143 (J Med Chem, 2017)

Columns and labels:
[1] = Oral bioavailability in Sprague-Dawley rat at 25 mg/kg by LC/MS method; assay type: ADME, organism-based; conditions: in vivo
[2] = biological target: Bromodomain adjacent to zinc finger domain protein 2B (Homo sapiens, UniProt Q9UIF8); assay: Binding affinity to human partial length BAZ2B (S2054 to S2168 residues) expressed in bacterial expression system by BROMOscan assay
[3] = biological target: Bromodomain-containing protein 4 (Homo sapiens, UniProt O60885); assay: Binding affinity to human partial length BRD4 bromodomain 2 long isoform (K333 to E460 residues) expressed in bacterial expression system by BROMOscan assay
Mus musculus [4] = assay: Toxicity in SCID mouse implanted with human MDA-MB-231 cells assessed as weight loss at 40 mg/kg, po qd measured 2 to 3 times weekly during treatment and weekly post dose; assay type: organism-based; conditions: in vivo
Summary of the method: (§1)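 At ~100 mm3, mice were randomized to treatment or vehicle control. Tumors were measured by electronic calipers. Animals were checked daily for signs of toxicity and weighed 2–3 times weekly on treatment, then at least weekly afterwards.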

[5] = biological target: T1, Bromodomain-containing protein 2 (Homo sapiens, UniProt P25440); assay: Binding affinity to human partial length BRD2 bromodomain 2 isoform 1 (349 to 460 residues) expressed in bacterial expression system by BROMOscan assay
T1 sequence (P25440 whole entry, the tested form may be a part, canonical isoform): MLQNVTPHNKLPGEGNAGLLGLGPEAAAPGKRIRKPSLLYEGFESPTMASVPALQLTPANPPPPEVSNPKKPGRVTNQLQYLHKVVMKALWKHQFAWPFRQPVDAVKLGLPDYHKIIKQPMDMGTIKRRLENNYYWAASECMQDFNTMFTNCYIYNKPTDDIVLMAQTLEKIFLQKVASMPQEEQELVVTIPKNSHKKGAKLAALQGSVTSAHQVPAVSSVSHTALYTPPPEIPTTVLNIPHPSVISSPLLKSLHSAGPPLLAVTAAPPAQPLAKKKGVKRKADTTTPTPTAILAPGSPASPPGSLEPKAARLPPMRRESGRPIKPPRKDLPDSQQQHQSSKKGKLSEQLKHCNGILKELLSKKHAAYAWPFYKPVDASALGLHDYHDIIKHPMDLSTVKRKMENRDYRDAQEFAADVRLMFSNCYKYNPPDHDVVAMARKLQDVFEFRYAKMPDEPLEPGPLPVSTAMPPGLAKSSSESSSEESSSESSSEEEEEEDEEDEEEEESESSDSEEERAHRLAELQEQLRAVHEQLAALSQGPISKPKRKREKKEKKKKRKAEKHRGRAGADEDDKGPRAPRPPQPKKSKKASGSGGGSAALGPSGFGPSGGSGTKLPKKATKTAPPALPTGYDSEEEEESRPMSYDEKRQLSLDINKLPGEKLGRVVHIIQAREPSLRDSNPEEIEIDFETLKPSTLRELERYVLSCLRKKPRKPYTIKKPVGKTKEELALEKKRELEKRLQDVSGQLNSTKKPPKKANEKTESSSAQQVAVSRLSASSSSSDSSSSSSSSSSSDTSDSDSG

[6] = Clearance in Sprague-Dawley rat at 5 mg/kg, iv by LC/MS method; assay type: ADME, organism-based; conditions: in vivo
[7] = biological target: T2, Bromodomain testis-specific protein (Homo sapiens, UniProt Q58F21); assay: Binding affinity to human partial length BRDT bromodomain 2 isoform b (K250 to E382 residues) expressed in bacterial expression system by BROMOscan assay
[8] = biological target: ATPase family AAA domain-containing protein 2B (Homo sapiens, UniProt Q9ULI0); assay: Binding affinity to human partial length ATAD2B (Q955 to R1082 residues) expressed in bacterial expression system by BROMOscan assay
[9] = biological target: Bromodomain-containing protein 1 (Homo sapiens, UniProt O95696); assay: Binding affinity to human partial length BRD1 (E556 to A688 residues) expressed in bacterial expression system by BROMOscan assay
Bromodomain-containing protein 1, sequence (O95696 whole entry, the tested form may be a part): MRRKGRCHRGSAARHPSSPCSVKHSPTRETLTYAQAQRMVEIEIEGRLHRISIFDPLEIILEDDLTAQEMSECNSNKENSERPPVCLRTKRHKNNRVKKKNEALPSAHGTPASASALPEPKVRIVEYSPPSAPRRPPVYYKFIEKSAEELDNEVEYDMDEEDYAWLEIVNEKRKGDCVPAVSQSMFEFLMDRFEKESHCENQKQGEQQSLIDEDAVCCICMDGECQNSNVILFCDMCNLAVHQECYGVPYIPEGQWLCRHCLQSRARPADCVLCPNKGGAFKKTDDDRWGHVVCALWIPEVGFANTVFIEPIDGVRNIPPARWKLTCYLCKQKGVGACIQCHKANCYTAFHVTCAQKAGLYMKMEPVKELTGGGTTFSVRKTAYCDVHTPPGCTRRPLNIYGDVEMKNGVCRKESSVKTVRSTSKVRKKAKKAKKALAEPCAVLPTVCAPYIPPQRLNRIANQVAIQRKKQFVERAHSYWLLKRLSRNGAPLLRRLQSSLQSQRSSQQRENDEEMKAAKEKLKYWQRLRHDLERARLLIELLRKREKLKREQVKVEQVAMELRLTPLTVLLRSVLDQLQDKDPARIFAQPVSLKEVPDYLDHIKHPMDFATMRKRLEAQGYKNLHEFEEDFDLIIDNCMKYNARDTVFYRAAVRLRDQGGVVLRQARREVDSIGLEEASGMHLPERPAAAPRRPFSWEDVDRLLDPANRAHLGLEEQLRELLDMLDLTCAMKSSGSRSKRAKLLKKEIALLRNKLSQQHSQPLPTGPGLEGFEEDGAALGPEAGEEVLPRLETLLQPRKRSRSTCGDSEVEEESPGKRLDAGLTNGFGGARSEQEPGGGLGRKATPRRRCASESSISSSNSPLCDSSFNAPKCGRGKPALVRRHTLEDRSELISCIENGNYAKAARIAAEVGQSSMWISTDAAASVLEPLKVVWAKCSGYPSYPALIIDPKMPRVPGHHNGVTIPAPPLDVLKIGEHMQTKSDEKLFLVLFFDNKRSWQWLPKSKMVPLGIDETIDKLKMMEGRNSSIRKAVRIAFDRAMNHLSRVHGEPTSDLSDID

Peregrin = Peregrin (Homo sapiens, UniProt P55201); assay: Binding affinity to human partial length BRPF1 (E627 to G740 residues) expressed in bacterial expression system by BROMOscan assay
HBL-100 = assay: Cytotoxicity against human HBL100 cells assessed as cell growth inhibition after 4 days by WST-8 assay; assay type: functional, cell-based; conditions: HBL-100, 96 h
Summary of the method: (§2)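 Breast cancer cells were seeded at 3,000 cells/well, treated with serially diluted compound in medium and cultured for 4 days. Growth was read by WST-8 (10% v/v final, 1–3 h) at 450 nm. Readings were normalized to DMSO-treated cells, and IC50 was obtained by nonlinear regression.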

MV4-11 [10] = assay: Induction of apoptosis in human MV4-11 cells assessed as upregulation of cleaved PARP protein level after 24 hrs by Western blot method; assay type: functional, cell-based
Summary of the method: (§3)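 MV4;11 cells were exposed to compound for 24 h and lysed in RIPA buffer with protease inhibitors. Lysates were separated on 4–20% SDS-PAGE, blotted to PVDF and probed for PARP, cleaved PARP and p21, with β-actin as loading control.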

[11] = biological target: T3, Bromodomain-containing protein 3 (Homo sapiens, UniProt Q15059); assay: Binding affinity to human partial length BRD3 bromodomain 2 (G306 to P416 residues) expressed in bacterial expression system by BROMOscan assay
T3 sequence (Q15059 whole entry, the tested form may be a part): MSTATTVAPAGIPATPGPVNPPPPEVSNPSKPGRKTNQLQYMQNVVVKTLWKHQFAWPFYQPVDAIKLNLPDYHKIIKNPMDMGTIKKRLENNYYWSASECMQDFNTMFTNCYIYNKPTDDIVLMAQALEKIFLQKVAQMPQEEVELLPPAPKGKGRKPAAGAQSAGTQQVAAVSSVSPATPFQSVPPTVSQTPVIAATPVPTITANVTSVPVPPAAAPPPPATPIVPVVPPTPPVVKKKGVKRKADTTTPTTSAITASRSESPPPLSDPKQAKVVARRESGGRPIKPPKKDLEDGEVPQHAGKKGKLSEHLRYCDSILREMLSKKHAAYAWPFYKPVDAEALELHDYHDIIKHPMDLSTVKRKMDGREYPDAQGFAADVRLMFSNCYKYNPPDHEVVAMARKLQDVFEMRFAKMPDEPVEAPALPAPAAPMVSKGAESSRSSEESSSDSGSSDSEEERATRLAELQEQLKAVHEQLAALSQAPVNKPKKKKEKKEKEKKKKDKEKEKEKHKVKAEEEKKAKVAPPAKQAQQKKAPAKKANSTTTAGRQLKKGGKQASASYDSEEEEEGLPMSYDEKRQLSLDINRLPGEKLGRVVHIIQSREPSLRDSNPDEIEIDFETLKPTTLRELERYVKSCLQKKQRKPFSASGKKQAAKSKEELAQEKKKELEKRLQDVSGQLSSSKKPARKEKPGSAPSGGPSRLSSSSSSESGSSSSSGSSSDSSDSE

[12] = biological target: T3, Bromodomain-containing protein 3; assay: Binding affinity to human partial length BRD3 bromodomain 1/2 (P24 to P416 residues) expressed in bacterial expression system by BROMOscan assay
[13] = biological target: T2, Bromodomain testis-specific protein; assay: Binding affinity to human partial length BRDT bromodomain 1/2 isoform b (K250 to E382 residues) expressed in bacterial expression system by BROMOscan assay
Mus musculus [14] = assay: Toxicity in SCID mouse implanted with human MDA-MB-231 cells at 40 mg/kg, po qd measured 2 to 3 times weekly during treatment and weekly post dose; assay type: organism-based; conditions: in vivo; summary of the method: as §1
HCC1937 = assay: Cytotoxicity against human HCC1937 cells assessed as cell growth inhibition after 4 days by WST-8 assay; assay type: functional, cell-based; conditions: HCC1937, 96 h; summary of the method: as §2
[15] = biological target: Bromodomain-containing protein 7 (Homo sapiens, UniProt Q9NPI1); assay: Binding affinity to human partial length BRD7 (L125 to R254 residues) expressed in […] expression system by BROMOscan assay
MV4-11 [16] = assay: Antitumor activity against human MV4-11 cells xenografted in SCID mouse assessed as tumor growth inhibition at 50 mg/kg, po qd measured 2 to 3 times weekly during treatment and once weekly post dose; assay type: functional; conditions: MV4-11, po, read-out: TGI; summary of the method: as §1
[17] = AUC (0 to t) in Sprague-Dawley rat at 25 mg/kg, po by LC/MS method; assay type: ADME, organism-based; conditions: in vivo
Summary of the method: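 Sprague Dawley rats were dosed iv at 5 mg/kg or orally at 25 mg/kg, with compound dissolved in 20% (v/v) PCP/70% (v/v) PBS vehicle. Blood was drawn by catheter at 0, 5, 15, 30 min and 1, 2, 4, 6, 8, 24 h and spun to plasma, which was stored at −80 °C. Plasma drug was quantified by a validated LC–MS/MS method, and parameters were derived noncompartmentally.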

[18] = biological target: ATPase family AAA domain-containing protein 2 (Homo sapiens, UniProt Q6PL18); assay: Binding affinity to human partial length ATAD2A (Q981 to R1108 residues) expressed in bacterial expression system by BROMOscan assay
[19] = biological target: T1, Bromodomain-containing protein 2; assay: Binding affinity to human partial length BRD2 bromodomain 1 long isoform (72 to 205 residues) expressed in bacterial expression system by BROMOscan assay
[20] = biological target: T2, Bromodomain testis-specific protein; assay: Binding affinity to human partial length BRDT bromodomain 1 isoform b (N21 to E137 residues) expressed in bacterial expression system by BROMOscan assay
[21] = Half life in human liver microsomes at 1 uM by LC/MS method; assay type: ADME, microsome
MV4-11 [22] = assay: Inhibition of BET bromodomain in human MV4-11 cells assessed as downregulation of c-myc level after 1 hr by Western blot method; assay type: cell-based
Summary of the method: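 MV4;11 cells were treated with a range of compound concentrations for 1 h and lysed in RIPA buffer with protease inhibitors. Lysates were run on 4–20% SDS-PAGE, transferred to PVDF and probed for c-Myc with a specific antibody.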

Mus musculus [23] = assay: Half life in SCID mouse at 5 mg/kg, iv by LC/MS method; assay type: ADME, organism-based; conditions: in vivo
MV4-11 [24] = assay: Inhibition of BET bromodomain in human MV4-11 cells assessed as upregulation of p21 protein level after 24 hrs by Western blot method; assay type: cell-based; summary of the method: as §3
[25] = Volume of distribution at steady state in Sprague-Dawley rat at 5 mg/kg, iv by LC/MS method; assay type: ADME, organism-based; conditions: in vivo, read-out: Vdss
HCC1143 = assay: Cytotoxicity against human HCC1143 cells assessed as cell growth inhibition after 4 days by WST-8 assay; assay type: functional, cell-based; conditions: HCC1143, 96 h; summary of the method: as §2
[26] = Oral bioavailability in SCID mouse at 25 mg/kg by LC/MS method; assay type: ADME, organism-based; conditions: in vivo

Bromodomain adjacent to zinc finger domain protein 2B, sequence (Q9UIF8 whole entry, the tested form may be a part, canonical isoform): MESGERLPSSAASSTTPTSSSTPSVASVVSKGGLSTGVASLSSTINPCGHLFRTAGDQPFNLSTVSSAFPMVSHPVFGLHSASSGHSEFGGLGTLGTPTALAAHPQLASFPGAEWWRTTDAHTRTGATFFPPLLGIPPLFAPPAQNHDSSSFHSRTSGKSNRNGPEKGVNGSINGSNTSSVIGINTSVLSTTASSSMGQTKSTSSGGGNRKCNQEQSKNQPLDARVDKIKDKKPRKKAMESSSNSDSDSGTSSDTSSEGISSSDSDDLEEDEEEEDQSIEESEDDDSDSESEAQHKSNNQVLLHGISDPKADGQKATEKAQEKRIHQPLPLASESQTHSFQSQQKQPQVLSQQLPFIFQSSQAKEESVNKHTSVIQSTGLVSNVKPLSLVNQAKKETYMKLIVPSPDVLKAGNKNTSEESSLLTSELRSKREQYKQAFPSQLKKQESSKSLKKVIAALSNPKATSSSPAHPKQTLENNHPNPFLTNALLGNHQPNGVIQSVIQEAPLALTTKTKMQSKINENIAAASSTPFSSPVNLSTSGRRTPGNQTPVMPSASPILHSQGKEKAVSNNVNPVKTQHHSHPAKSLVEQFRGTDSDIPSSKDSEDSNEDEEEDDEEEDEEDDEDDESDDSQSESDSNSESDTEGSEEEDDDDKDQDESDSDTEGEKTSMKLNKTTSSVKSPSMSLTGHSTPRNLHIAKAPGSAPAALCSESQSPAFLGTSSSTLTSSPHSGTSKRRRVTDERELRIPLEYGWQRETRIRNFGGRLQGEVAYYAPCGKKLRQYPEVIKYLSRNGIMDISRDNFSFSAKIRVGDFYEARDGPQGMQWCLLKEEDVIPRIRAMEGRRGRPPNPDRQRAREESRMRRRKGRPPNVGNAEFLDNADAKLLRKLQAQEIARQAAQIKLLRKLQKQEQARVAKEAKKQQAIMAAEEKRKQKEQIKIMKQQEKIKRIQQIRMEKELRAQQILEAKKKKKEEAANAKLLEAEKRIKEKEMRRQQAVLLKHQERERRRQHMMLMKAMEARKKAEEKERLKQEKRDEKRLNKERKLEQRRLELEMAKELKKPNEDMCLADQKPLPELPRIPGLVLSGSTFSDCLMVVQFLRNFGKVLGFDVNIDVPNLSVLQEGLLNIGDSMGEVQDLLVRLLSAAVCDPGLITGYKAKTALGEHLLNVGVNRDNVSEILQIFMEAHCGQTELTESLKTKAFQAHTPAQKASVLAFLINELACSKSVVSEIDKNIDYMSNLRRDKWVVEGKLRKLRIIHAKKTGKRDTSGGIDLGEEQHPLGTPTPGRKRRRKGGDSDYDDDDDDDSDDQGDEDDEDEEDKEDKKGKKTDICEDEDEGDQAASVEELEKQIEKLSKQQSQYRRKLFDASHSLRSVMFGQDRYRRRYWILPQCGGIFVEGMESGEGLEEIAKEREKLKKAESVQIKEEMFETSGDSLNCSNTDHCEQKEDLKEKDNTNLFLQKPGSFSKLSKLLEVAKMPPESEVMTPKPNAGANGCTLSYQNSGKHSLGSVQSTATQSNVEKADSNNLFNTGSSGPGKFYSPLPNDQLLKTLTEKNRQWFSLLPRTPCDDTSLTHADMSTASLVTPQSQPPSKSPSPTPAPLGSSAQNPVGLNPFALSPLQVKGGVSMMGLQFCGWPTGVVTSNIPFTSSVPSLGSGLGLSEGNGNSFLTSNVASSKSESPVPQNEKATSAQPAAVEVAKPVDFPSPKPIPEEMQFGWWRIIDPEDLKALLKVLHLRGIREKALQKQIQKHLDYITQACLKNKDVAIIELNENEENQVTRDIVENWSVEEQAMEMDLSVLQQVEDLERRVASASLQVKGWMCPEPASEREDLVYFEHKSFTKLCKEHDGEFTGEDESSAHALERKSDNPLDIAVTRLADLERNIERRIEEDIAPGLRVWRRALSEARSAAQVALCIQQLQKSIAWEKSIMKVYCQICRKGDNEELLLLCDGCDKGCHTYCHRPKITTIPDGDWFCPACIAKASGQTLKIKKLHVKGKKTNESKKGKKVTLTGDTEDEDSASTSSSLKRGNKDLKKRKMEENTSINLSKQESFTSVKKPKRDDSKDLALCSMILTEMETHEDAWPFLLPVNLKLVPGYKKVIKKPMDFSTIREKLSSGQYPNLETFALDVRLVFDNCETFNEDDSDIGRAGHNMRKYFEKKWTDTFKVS

## COc1cc2c(cc1-c1c(C)noc1C)[nH]c1nc(C)nc(-c3ccnc4ccccc34)c12
[1]
  bioavailability: 93%
[2]
  Kd: > 4000 nM
[3]
  Kd: 2 nM
Mus musculus [4]
  Activity: Non-Toxic
[5]
  Kd: 0.9 nM
[6]
  clearance: 13.2 mL/min/kg
[7]
  Kd: 5.5 nM
[8]
  Kd: > 4000 nM
[9]
  Kd: > 4000 nM
Peregrin
  Kd: > 4000 nM
HBL-100
  IC50: > 2000 nM
MV4-11 [10]
  Activity: Dose-dependent effect
[11]
  Kd: 0.69 nM
[12]
  Kd: 0.73 nM
[13]
  Kd: 9.7 nM
Mus musculus [14]
  Activity: Non-Toxic
HCC1937
  IC50: > 2000 nM
[15]
  Kd: > 4000 nM
MV4-11 [16]
  inhibition in vivo at 50 mg/kg: > 80%
[17]
  AUC(0-t): 29500 ng·h/mL
[18]
  Kd: > 4000 nM
[19]
  Kd: 4.5 nM
[20]
  Kd: 15 nM
[21]
  t1/2: > 60 min
MV4-11 [22]
  inhibition: Dose-dependent effect
Mus musculus [23]
  t1/2: 30 min
MV4-11 [24]
  inhibition: Dose-dependent effect
[25]
  Vd: 2 L/kg
HCC1143
  IC50: > 2000 nM
[26]
  bioavailability: 50%
